Measurements reported in ChEMBL document CHEMBL5357069, “Development of a GC-376 Based Peptidomimetic PROTAC as a Degrader of 3-Chymotrypsin-like Protease of SARS-CoV-2” (ACS Med Chem Lett, 2024).
pIC50: −log10 of the molar value. The source made the active and inactive calls. The calls are words filed in the database; no cut-off is given here.

Assays:
[1] = biological target: Replicase polyprotein 1ab (Severe acute respiratory syndrome coronavirus 2, UniProt P0DTD1); assay: Inhibition of N-terminal 6xHis-tagged SARS-CoV-2 3CLPro expressed in Escherichia coli BL21(DE3) using Hi-lyte Fluor-488-ESATLQSGLRKAK-(QXL-520)-NH2 as substrate preincubated for 10 mins followed by substrate addition measured for 30 mins by fluorometric assay
[2] = biological target: Replicase polyprotein 1ab (Severe acute respiratory syndrome coronavirus 2) (UniProt P0DTD1); assay: Binding affinity to monomeric form of SARS-CoV-2 3CLPro assessed as change in chemical shift by NMR spectroscopy
[3] = biological target: Replicase polyprotein 1ab (Severe acute respiratory syndrome coronavirus 2) (UniProt P0DTD1); assay: Binding affinity to dimeric form of SARS-CoV-2 3CLPro assessed as change in chemical shift by NMR spectroscopy
How it was run: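 Solution NMR titration of dimeric 3CLPro with the ligand up to a 1:1 protein:ligand molar ratio, following loss of free-protein signals and appearance of adduct signals.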

[4] = biological target: Replicase polyprotein 1ab (Severe acute respiratory syndrome coronavirus 2) (UniProt P0DTD1); assay: Binding affinity to SARS-CoV-2 3CLPro assessed as covalent complex formation by MALDI TOF mass spectrometry
[5] = biological target: Replicase polyprotein 1ab (Severe acute respiratory syndrome coronavirus 2) (UniProt P0DTD1); assay: Reversible binding affinity to SARS-CoV-2 3CLPro using fluorogenic substrate assessed as covalent complex formation preincubated for 30 mins followed by substrate addition by MALDI TOF mass spectrometry
How it was run: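 Reversibility by dilution: enzyme incubated 30 min with or without large compound excess, then diluted 100-fold into buffer with fluorogenic substrate; initial velocities from progress curves compared against compound-free enzyme.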

[6] = biological target: T1, Protein cereblon/Replicase polyprotein 1ab (Severe acute respiratory syndrome coronavirus 2) (UniProt Q96SW2+P0DTD1); assay: PROTAC activity at CRBN/C-terminal HA epitope-tagged SARS-CoV-2 3CLPro transfected in human HeLa cells assessed as degradation of 3CLPro upto 80 uM by immunoblot analysis; type: cell-based
How it was run: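 HeLa cells stably expressing C-terminally HA-tagged 3CLPro (lentiviral, puromycin-selected) treated 24 h at a range of concentrations; lysates immunoblotted, 3CLPro normalized to actin.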

[7] = biological target: T1, Protein cereblon/Replicase polyprotein 1ab (Severe acute respiratory syndrome coronavirus 2); assay: PROTAC activity at CRBN/C-terminal HA epitope-tagged SARS-CoV-2 3CLPro transfected in human HeLa cells assessed as degradation of 3CLPro at 80 uM incubated upto 48 hrs by immunoblot analysis; type: cell-based
How it was run: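 Time course in HeLa cells stably expressing C-terminally HA-tagged 3CLPro (lentiviral transduction, puromycin selection), treated at 80 μM; whole-cell extracts immunoblotted, 3CLPro band normalized to actin.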

[8] = test system: HeLa; assay: Cytotoxicity against human HeLa cells assessed as cell viability upto 80 uM incubated for 72 hrs by MTT assay; type: toxicity, cell-based
How it was run: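 HeLa cells exposed to compound for 72 h at a series of concentrations; viability read by MTT assay.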

[9] = biological target: Replicase polyprotein 1ab (Severe acute respiratory syndrome coronavirus 2) (UniProt P0DTD1); assay: Inhibition of N-terminal 6xHis-tagged SARS-CoV-2 3CLPro expressed in Escherichia coli BL21(DE3) using Hi-lyte Fluor-488-ESATLQSGLRKAK-(QXL-520)-NH2 as substrate at 100 uM preincubated for 10 mins followed by substrate addition measured for 30 mins by fluorometric assay relative to control; conditions: time 40.0 min
[10] = biological target: Replicase polyprotein 1ab (Severe acute respiratory syndrome coronavirus 2) (UniProt P0DTD1); assay: Inhibition of N-terminal 6xHis-tagged SARS-CoV-2 3CLPro expressed in Escherichia coli BL21(DE3) using Hi-lyte Fluor-488-ESATLQSGLRKAK-(QXL-520)-NH2 as substrate at 10 uM preincubated for 10 mins followed by substrate addition measured for 30 mins by fluorometric assay relative to control; conditions: time 40.0 min

Row | Compound | pIC50 [1] | Activity [2] | Activity [3] | Activity [4] | Activity [5] | Activity [6] | Activity [7] | Activity [8] | inhibition [9] [%] | inhibition [10] [%]
1 | CC(C)C[C@H](NC(=O)OCc1ccccc1)C(=O)N[C@H](/C=C/C(=O)N1CCN(CC2CCN(c3cc4c(cc3F)C(=O)N(C3CCC(=O)NC3=O)C4=O)CC2)CC1)C[C@@H]1CCNC1=O (stereo partly drawn) | 4.67 | inactive | Active | Active | Active | Active | Active | Non-Toxic | – | –
2 | COC(=O)/C=C/[C@H](C[C@@H]1CCNC1=O)NC(=O)[C@H](CC(C)C)NC(=O)OCc1ccccc1 | 5.87 | – | – | Active | – | – | – | – | – | –
3 | COC(=O)/C=C/[C@H](C[C@@H]1CCNC1=O)NC(=O)[C@H](Cc1ccccc1)NC(=O)[C@@H](NC(=O)CCC(=O)N1CCN(C(=O)C2CCN(c3cccc4c3C(=O)N(C3CCC(=O)NC3=O)C4=O)CC2)CC1)C(C)C (stereo partly drawn) | < 4.00 | – | – | – | – | – | – | – | 64 | 0
